Experimental data taken from ChEMBL document CHEMBL4819099, “A biphenyl inhibitor of eIF4E targeting an internal binding site enables the design of cell-permeable PROTAC-degraders” (Eur J Med Chem, 2021).
Values belong to the compound of their own block, whether it stands above or below them. Activity calls are given as the source filed them. The rule behind the calls is not given here.

Key:
[1] = biological target: Protein cereblon (Homo sapiens, UniProt Q96SW2); experiment: Binding affinity to Cereblon in human Flp293T cells transfected with BRD4(BD2)-GFP fusion protein and mCherry reporter assessed as inhibition of dBET6-induced BRD4(BD2) degradation after 5 hrs fluorescence based analysis; assay type: cell-based
Protein cereblon, sequence (Q96SW2 whole entry, the tested form may be a part): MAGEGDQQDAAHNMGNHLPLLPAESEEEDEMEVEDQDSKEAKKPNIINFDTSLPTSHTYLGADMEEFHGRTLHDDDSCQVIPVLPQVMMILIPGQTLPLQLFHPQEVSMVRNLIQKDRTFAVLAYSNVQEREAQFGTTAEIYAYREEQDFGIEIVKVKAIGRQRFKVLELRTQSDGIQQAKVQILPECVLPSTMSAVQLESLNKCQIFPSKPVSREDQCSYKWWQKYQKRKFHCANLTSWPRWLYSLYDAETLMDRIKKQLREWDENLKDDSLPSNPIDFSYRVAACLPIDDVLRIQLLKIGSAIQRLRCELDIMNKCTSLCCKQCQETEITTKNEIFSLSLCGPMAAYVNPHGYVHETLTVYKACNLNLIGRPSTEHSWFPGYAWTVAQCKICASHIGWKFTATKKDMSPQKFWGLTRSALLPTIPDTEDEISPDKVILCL
Outline: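 Flp293T cells stably expressing BRD4_BD2-GFP plus mCherry reporter, seeded a day earlier in FluoroBrite DMEM/10% FBS; compounds in dose response co-dosed with 100 nM dBET6 (0.5% DMSO), 5 h. […] Lenalidomide positive control.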

[2] = biological target: T1, Protein cereblon/Eukaryotic translation initiation factor 4E (Homo sapiens) (UniProt P06730+Q96SW2); experiment: Protac activity at CRBN/eIF4E in human HEK293T cells assessed as induction of intracellular eIF4E degradation at 1 uM measured after 0.5 to 24 hrs by Western blot analysis; assay type: cell-based; conditions: time 0.5-24 hrs
T1 sequence (P06730 whole entry, looked up): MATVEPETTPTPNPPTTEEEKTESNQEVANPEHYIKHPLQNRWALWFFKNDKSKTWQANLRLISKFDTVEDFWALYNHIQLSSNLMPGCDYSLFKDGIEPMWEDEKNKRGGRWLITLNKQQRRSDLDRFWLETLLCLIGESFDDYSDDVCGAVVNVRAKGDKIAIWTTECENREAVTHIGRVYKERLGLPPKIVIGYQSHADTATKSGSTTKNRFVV
T1 sequence (Q96SW2 whole entry, looked up): as the sequence (Q96SW2 whole entry, the tested form may be a part) above
Outline: (§1)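 HEK293T cells exposed either to 0.1-10 μM PROTAC for 24 h or to 1 μM PROTAC for 0.5 to 24 h, DMSO-treated cells alongside; eIF4E level assessed by immunoblotting.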

[3] = biological target: T1, Protein cereblon/Eukaryotic translation initiation factor 4E (Homo sapiens); experiment: Protac activity at CRBN/eIF4E in human HEK293T cells assessed as induction of intracellular eIF4E degradation at 0.1 to 10 uM measured after 24 hrs by Western blot analysis; assay type: cell-based; conditions: dose 0.1-10 µM; outline: as §1
[4] = biological target: T1, Protein cereblon/Eukaryotic translation initiation factor 4E (Homo sapiens); experiment: Protac activity at CRBN/eIF4E in human HEK293T cells assessed as induction of eIF4E ubiquitination at 1 uM in presence of 26S proteasome inhibitor, Bortezomib by Western blot analysis; assay type: cell-based
Outline: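 HEK293T cells incubated with 1 μM PROTAC plus 100 nM bortezomib; eIF4E ubiquitination compared with bortezomib-alone and DMSO-treated cells.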

[5] = system: HeLa; experiment: Cytotoxicity activity against human HeLa cells assessed as cell killing at 10 uM measured after 24 hrs by CellTiter Glo luminescence assay; assay type: functional
Outline: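 HeLa cells in 4.5 g/L glucose DMEM, 10% FBS, 1% pen/strep, 5x10³ cells/well; medium replaced 24 h post-seeding with drug-containing medium at equal DMSO. CellTiter-Glo luminescence read, normalized to DMSO control; at least two experiments, triplicates.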

[6] = biological target: Protein cereblon/Zinc finger protein 827 (Homo sapiens) (UniProt Q96SW2+Q17R98); experiment: Protac activity at CRBN/ZNF827 in human Kelly cells assessed as induction of ZNF827 degradation by measuring downregulation of ZNF827 protein expression at 1 uM measured after 5 hrs by proteomics analysis based LC-MS analysis; assay type: cell-based
Protein cereblon/Zinc finger protein 827 (Homo sapiens), sequence (Q17R98 whole entry, looked up): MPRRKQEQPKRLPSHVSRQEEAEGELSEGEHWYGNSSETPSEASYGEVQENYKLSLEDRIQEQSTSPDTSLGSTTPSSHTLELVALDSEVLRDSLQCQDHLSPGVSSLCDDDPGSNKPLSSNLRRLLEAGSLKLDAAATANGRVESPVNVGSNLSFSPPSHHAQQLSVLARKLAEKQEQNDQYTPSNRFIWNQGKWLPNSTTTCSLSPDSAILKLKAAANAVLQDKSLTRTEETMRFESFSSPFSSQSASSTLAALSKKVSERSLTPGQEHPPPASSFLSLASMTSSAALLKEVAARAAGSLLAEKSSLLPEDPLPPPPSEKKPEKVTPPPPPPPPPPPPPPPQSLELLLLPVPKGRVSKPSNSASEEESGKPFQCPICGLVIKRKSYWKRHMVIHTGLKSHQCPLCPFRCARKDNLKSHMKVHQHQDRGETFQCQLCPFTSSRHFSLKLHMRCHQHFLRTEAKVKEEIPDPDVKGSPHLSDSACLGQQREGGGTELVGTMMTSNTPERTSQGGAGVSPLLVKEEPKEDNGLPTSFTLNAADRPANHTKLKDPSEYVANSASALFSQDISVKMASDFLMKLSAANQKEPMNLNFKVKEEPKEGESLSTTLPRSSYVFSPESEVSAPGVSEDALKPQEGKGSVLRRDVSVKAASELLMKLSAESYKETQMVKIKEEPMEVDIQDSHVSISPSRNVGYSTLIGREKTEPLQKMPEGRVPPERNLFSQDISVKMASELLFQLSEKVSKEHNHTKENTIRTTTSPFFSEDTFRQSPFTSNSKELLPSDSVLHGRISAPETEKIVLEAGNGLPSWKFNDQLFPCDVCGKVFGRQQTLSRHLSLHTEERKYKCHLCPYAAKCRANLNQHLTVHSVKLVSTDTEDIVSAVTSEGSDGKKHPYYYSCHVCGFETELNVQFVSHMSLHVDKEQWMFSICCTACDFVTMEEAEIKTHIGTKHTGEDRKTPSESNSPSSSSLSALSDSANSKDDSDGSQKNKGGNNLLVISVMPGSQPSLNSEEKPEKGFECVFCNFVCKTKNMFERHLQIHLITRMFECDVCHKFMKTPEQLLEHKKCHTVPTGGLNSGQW
Protein cereblon/Zinc finger protein 827 (Homo sapiens), sequence (Q96SW2 whole entry, looked up): as the sequence (Q96SW2 whole entry, the tested form may be a part) above
Outline: (§2)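 Kelly cells given 1 μM compound or DMSO (biological triplicate) for 5 h; urea/EPPS pH 8.5 lysis, 100 μg protein reduced, alkylated, digested, TMT-labelled, high-pH reverse-phase fractionated into 96 fractions; LC-MS over a 190 min 9-32% acetonitrile gradient with MS3-based TMT quantification with real-time search; change relative to DMSO.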

[7] = biological target: Protein cereblon/Sal-like protein 4 (Homo sapiens) (UniProt Q96SW2+Q9UJQ4); experiment: Protac activity at CRBN/SALL4 in human Kelly cells assessed as induction of SALL4 degradation by measuring downregulation of SALL4 protein expression at 1 uM measured after 5 hrs by proteomics analysis based LC-MS analysis; assay type: cell-based; outline: as §2
Protein cereblon/Sal-like protein 4 (Homo sapiens), sequence (Q96SW2 whole entry, looked up): as the sequence (Q96SW2 whole entry, the tested form may be a part) above
Protein cereblon/Sal-like protein 4 (Homo sapiens), sequence (Q9UJQ4 whole entry, looked up): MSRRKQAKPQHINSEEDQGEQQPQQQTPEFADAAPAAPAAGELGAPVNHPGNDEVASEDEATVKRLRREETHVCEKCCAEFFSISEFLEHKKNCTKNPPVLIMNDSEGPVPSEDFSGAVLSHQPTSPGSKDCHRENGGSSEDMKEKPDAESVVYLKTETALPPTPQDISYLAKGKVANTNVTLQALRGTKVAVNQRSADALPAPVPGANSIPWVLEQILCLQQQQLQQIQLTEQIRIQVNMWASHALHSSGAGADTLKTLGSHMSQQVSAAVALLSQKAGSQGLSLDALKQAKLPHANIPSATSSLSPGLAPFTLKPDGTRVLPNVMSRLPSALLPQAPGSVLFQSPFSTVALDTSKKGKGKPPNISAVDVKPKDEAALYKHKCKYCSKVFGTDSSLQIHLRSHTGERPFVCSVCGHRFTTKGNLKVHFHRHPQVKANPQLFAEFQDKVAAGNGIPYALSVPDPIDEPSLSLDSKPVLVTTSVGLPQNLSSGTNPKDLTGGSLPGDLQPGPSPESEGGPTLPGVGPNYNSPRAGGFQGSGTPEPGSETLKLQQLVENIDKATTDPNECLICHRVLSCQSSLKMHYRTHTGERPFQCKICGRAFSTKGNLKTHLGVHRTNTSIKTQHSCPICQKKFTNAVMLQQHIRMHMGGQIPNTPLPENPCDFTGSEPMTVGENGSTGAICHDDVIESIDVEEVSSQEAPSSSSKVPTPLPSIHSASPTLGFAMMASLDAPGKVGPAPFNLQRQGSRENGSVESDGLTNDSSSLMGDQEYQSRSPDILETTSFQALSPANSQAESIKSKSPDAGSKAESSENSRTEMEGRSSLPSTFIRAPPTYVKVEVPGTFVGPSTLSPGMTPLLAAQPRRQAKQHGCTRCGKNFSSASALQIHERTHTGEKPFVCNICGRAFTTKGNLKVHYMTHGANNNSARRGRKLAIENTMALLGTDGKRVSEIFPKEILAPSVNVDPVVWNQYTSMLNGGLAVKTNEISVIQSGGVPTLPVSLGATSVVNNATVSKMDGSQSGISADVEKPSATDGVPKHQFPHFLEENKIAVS

[8] = biological target: T1, Protein cereblon/Eukaryotic translation initiation factor 4E (Homo sapiens); experiment: Protac activity at CRBN/eIF4E in human Kelly cells assessed as induction of eIF4E degradation by measuring downregulation of eIF4E protein expression at 1 uM measured after 5 hrs by proteomics analysis based LC-MS analysis; assay type: cell-based; outline: as §2
[9] = biological target: Protein cereblon/Zinc finger protein 692 (Homo sapiens) (UniProt Q96SW2+Q9BU19); experiment: Protac activity at CRBN/ZNF692 in human Kelly cells assessed as induction of ZNF692 degradation by measuring downregulation of ZNF692 protein expression at 1 uM measured after 5 hrs by proteomics analysis based LC-MS analysis; assay type: cell-based; outline: as §2
Protein cereblon/Zinc finger protein 692 (Homo sapiens), sequence (Q96SW2 whole entry, looked up): as the sequence (Q96SW2 whole entry, the tested form may be a part) above
Protein cereblon/Zinc finger protein 692 (Homo sapiens), sequence (Q9BU19 whole entry, looked up): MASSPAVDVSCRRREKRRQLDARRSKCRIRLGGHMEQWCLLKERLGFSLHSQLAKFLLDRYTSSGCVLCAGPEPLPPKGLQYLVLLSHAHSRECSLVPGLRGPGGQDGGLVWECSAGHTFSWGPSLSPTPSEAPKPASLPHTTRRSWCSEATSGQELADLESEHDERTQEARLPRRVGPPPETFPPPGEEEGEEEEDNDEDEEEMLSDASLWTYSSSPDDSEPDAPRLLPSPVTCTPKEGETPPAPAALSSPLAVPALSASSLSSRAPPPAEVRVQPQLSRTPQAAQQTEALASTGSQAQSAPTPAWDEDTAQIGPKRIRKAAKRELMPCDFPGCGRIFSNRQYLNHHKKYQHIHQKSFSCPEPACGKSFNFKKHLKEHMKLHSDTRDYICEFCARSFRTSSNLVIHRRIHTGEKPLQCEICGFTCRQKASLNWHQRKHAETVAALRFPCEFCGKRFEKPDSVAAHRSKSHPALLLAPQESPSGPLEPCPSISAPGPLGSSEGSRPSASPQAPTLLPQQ

[10] = system: MM1.S; experiment: Cytotoxicity against human MM1.S cells assessed as reduction in cell viability after 48 hrs by Cell specific bioluminescence imaging (CS-BLI) assay
[11] = system: MM1.S; experiment: Cytotoxicity against human MM1.S cells assessed as reduction in cell viability after 72 hrs by Cell specific bioluminescence imaging (CS-BLI) assay
[12] = system: MM1.S; experiment: Cytotoxicity against human MM1.S cells assessed as reduction in cell viability after 24 hrs by Cell specific bioluminescence imaging (CS-BLI) assay
[13] = system: MCF7; experiment: Cytotoxicity against human MCF7 cells assessed as reduction in cell viability after 72 hrs by Cell specific bioluminescence imaging (CS-BLI) assay; conditions: MCF7, 72 h
[14] = system: MCF7; experiment: Cytotoxicity against human MCF7 cells assessed as reduction in cell viability after 24 hrs by Cell specific bioluminescence imaging (CS-BLI) assay; conditions: MCF7, 24 h
[15] = system: MCF7; experiment: Cytotoxicity against human MCF7 cells assessed as reduction in cell viability after 48 hrs by Cell specific bioluminescence imaging (CS-BLI) assay; conditions: MCF7, 48 h

- Activity ([1]; Flp-In-293): inactive
SMILES: O=C(COc1cccc2c1C(=O)N(C1CCC(=O)NC1=O)C2=O)NCCCCNC(=O)Cc1sc(N/N=C(\Cc2ccccc2[N+](=O)[O-])C(=O)O)nc1-c1ccc(Cl)c(Cl)c1 (configuration not stated)

- IC50 [1]: 20.7 µM
- Activity [2]: inactive
- Activity [3]: inactive
- Activity [4]: inactive
SMILES: C/C(=N\Nc1nc(-c2ccc(Cl)c(Cl)c2)c(CC(=O)NCCNc2cccc3c2C(=O)N(C2CCC(=O)NC2=O)C3=O)s1)C(=O)OCOC(=O)C(C)(C)C (configuration not stated)

SMILES: C/C(=N\Nc1nc(-c2ccc(-c3ccccc3)cc2)cs1)C(=O)NCCCNc1cccc2c1C(=O)N(C1CCC(=O)NC1=O)C2=O (configuration not stated)
- Activity [5]: 50%

- Activity [2]: inactive
- Activity [3]: inactive
- Activity [4]: inactive
SMILES: C/C(=N\Nc1nc(-c2ccc(-c3ccccc3)cc2)cs1)C(=O)NCCNc1cccc2c1C(=O)N(C1CCC(=O)NC1=O)C2=O (configuration not stated)
- Activity [5]: 50%

- IC50 [1]: 1.6 µM
- Activity [6]: Active
- Activity [7]: Active
- Activity [8]: inactive
- Activity [9]: Active
SMILES: C/C(=N\Nc1nc(-c2ccc(-c3ccccc3)cc2)cs1)C(=O)NCCCCNc1cccc2c1C(=O)N(C1CCC(=O)NC1=O)C2=O (configuration not stated)

- IC50 [1]: 13 µM
SMILES: O=C1CCC(N2C(=O)c3cccc(NCCCCNC(=O)/C(=N\Nc4nc(-c5ccc(-c6ccccc6)cc5)cs4)c4ccccc4[N+](=O)[O-])c3C2=O)C(=O)N1 (configuration not stated)

SMILES: O=C(O)C(Cc1ccccc1[N+](=O)[O-])=NNc1nc(-c2ccc(Cl)c(Cl)c2)cs1
- IC50 [10]: 18.7 µM
- IC50 [11]: 15.6 µM
- IC50 [12]: 22.6 µM
- IC50 [13]: 35.1 µM
- IC50 [14]: 71.2 µM
- IC50 [15]: 43.1 µM
